# Experimental data gathered from unrelated publications.
# Compare with care: the assays were run in different laboratories. pEC50, pIC50: −log10 of the molar value.
# Cell line: A-375
# Read-out: cell growth or viability
Compound,assay,conditions,endpoint,value
CN(C)CCOc1ccc(-c2nc(-c3ccncc3)c(-c3ccc4c(c3)CC/C4=N\O)[nH]2)cc1,,,pEC50,7.52
O=C(O)/C=C/c1ccc(O)c(O)c1,MTT,,pIC50,5.32
CNC(=O)c1cc(Oc2ccc(NC(=O)Nc3ccc(Cl)c(C(F)(F)F)c3)cc2)ccn1,,,pEC50,5.40
CNc1nc2ccccc2n2c(-c3cccc(OC)c3)cnc12,neutral red,96 h,pIC50,6.64
CC(=O)c1ccc(N=Nc2c(C(=O)O)cc(O)c(O)c2O)cc1,MTT,,pIC50,4.89
CC(C)C[C@H](NC(=O)[C@H](Cc1ccccc1)NC(=O)c1cnccn1)B(O)O,ATP luminescence,,pIC50,7.96
O=C(O)c1cc(O)c(O)c(O)c1,MTT,,pIC50,4.73
Cn1nccc1Nc1nccc(-c2cc3c(s2)C(C)(C)N(CCN2CCOCC2)C3=O)n1,resazurin,96 h,pIC50,6.46
COc1cc(C(=O)c2csc(-c3ccccc3)n2)cc(OC)c1OC,SRB,96 h,pIC50,7.55
Cn1nccc1Nc1nccc(-c2ccn([C@H](CO)c3ccc(Cl)c(F)c3)c(=O)c2)n1,resazurin,96 h,pIC50,6.89
COc1cc(Nc2nccc(-c3cnn4nc(OC)ccc34)n2)cc(C(F)(F)F)c1,ATP luminescence,,pIC50,7.01
